Format in all cases: biochemical
For experiment [1], the target named is T1, ERAP2^N (Homo sapiens, UniProt Q6P179, K392N). The experiment can be described thus: R-AMC hydrolysis / Michaelis-Menten analysis by ERAP2^N.
Experiment [2] has as its target T2, ERAP2^K (Homo sapiens, UniProt Q6P179). The experiment can be described thus: R-AMC hydrolysis / Michaelis-Menten analysis by ERAP2^K.
In experiment [3] the target is T1, ERAP2^N. Nature of the experiment: Trimming of […] by ERAP2 alleles. Particulars: ERAP2^N vs ERAP2^K; MS (LTQ Orbitrap), <30% completion.
Experiment [4] has as its target T1, ERAP2^N. The experiment can be described thus: Inhibition of R-AMC hydrolysis by ERAP2^N. Particulars: ERAP2^N vs ERAP2^K, Ki values only in Figure 7B. The essentials: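 His-tagged recombinant human ERAP2 (N392 or K392 form), baculovirus-expressed in Hi5 insect cells, Ni-NTA purified and thawed once before use. R-AMC hydrolysis was tracked against rising inhibitor concentrations by fluorescence (ex 380 nm, em 460 nm) over 5 min, with the slope taken as the rate.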

Experiment [5] has as its target T2, ERAP2^K. The experiment can be described thus: Peptide trimming by ERAP2^K. Particulars: for trimming rate relative to ERAP1: ERAP2^K compared to ERAP1. The essentials: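 20 μM peptide was incubated with 100 to 4,000ng (7.3 to 293.6nM) ERAP1 or recombinant ERAP2 at 37°C for 15 min to 1 hour in 50mM HEPES pH 7.0, 100mM NaCl. Reactions were stopped with 0.1% TFA, centrifuged, and run on C18 RP-HPLC (5–50% acetonitrile, A220). Initial rates were taken under <30% completion, and enzymes were compared in parallel. Products were identified by peptide controls and MS; epitope destruction was measured from accumulated smaller peptides.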

Experiment [6] addresses T1, ERAP2^N. Nature of the experiment: Peptide trimming by ERAP2^N. Particulars: 20 μM precursor; for trimming rates, comparison of alleles: ERAP2^N vs ERAP2^K, 37°C, pH 7.0.
The mark [7] stands for this setting: ERAP2^K, Michaelis-Menten analysis.
Setting [8] is: precursor carrying N-terminal leucine.

From PMC3530405 (Journal of immunology (Baltimore, Md. : 1950), 2012) come the findings set out here.

“Also recorded” adds a separate entry of the source.

T1 sequence (Q6P179 whole entry K392N): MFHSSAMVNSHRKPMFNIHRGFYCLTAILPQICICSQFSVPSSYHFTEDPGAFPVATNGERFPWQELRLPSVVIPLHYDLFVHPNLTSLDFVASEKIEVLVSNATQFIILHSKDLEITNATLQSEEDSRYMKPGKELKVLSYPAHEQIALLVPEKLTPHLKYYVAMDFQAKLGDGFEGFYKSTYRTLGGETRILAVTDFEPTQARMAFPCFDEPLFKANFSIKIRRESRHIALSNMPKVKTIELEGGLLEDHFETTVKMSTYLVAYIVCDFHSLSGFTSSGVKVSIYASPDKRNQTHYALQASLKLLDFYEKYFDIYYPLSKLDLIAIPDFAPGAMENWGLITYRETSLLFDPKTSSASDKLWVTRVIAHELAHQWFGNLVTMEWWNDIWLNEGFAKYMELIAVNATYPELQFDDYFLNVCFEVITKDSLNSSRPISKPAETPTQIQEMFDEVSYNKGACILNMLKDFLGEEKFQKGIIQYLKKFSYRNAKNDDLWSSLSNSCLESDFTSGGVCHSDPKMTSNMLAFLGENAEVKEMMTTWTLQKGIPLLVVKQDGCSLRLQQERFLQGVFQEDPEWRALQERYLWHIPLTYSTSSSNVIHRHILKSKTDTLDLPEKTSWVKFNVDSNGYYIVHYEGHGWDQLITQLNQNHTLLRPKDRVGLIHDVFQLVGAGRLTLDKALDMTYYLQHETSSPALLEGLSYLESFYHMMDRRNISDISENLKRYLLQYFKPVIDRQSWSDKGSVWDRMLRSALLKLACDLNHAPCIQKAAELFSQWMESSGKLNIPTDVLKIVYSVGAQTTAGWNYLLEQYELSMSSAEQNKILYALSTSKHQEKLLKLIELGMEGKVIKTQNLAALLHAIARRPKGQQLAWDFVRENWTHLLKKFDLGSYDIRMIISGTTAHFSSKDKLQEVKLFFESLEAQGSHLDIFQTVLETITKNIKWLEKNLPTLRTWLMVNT
T2 sequence (Q6P179 whole entry): as the sequence (Q6P179 whole entry K392N) above, with N392K counted along it

As a reminder, the Km is the concentration of substrate that gives half-maximal velocity. As to `Cc1cc(=O)oc2cc(NC(=O)[C@@H](N)CCCN=C(N)N)ccc12` [R-AMC, L-Arginyl-7-amido-4-methyl coumarin], the Km is 30 ± 9 µM on ERAP2^N [1] (Michaelis-Menten analysis) and 17 ± 5 µM on ERAP2^K [2] (setting [7]). For the same compound, the kcat at ERAP2^N [1] (Michaelis-Menten analysis) is listed as 104±9 ×10^−3 sec^−1; on ERAP2^K [2] (setting [7]) it was 5.8±0.4 ×10^−3 sec^−1. The rate of hydrolysis on ERAP2^N [1] (fluorescence ex 380 nm, em 460 nm, 5 min) is 78±1 mmol product/mol enzyme sec^−1; at ERAP2^K [2] (ERAP2^K, fluorescence ex 380 nm, em 460 nm, 5 min) it was 4.8±3 mmol/mol sec^−1. In addition, the “lowering of kcat constant” value on ERAP2^K [2] (ERAP2^K vs ERAP2^N) is reported as “about 18 fold”. Besides, the “change of substrate affinity between polymorphic states” value on ERAP2^K [2] (ERAP2^N vs ERAP2^K) is listed as “less than 2 fold”.

In the case of ASRHHAFSFR, at ERAP2^N [3], the “epitope generation rate, fold faster” value is “about 2 fold”.

In the case of Amastatin, at ERAP2^N [4], the “inhibition of the two ERAP2 alleles” value is given as “nearly identical”.

Take LSRHHAFSFR: the “trimming rate relative to ERAP1” value at ERAP2^K [5] (setting [8]) is reported as “much less efficient”.

Regarding LSRYWAIRTR, on ERAP2^N [6], the “trimming rates, comparison of alleles” value is given as “drastically different”. Also, the “epitope generation from precursor” value on ERAP2^K [5] (ERAP2^K, RP-HPLC, 20 μM peptide, 37°C, pH 7.0) is on record as “essentially failing to produce detectable amounts of mature epitope; also recorded: absence of a visible epitope peak produced by ERAP2^K”.

For RSRYWAIRTR, the “trimming rates, comparison of alleles” value at ERAP2^N [6] is reported as “almost identical rates by both ERAP2 alleles; also recorded: essentially identical for both alleles”.

In the case of SRHHAFSFR, the “all three enzymes: epitope generation vs destruction” value on ERAP2^K [5] (ERAP1, ERAP2^N and ERAP2^K, precursor carrying N-terminal leucine) is “generated the epitope faster than they destroyed it”. Besides, at ERAP2^K [5] (setting [8]), the “trimming rate relative to ERAP1” value is given as “negligible compared to that of ERAP1”.

In the case of WLRRYLENGK, at ERAP2^N [6] (ERAP2^N versus ERAP2^K), the “trimming rate difference between alleles” value turned out to be 165 fold.
